We go through eight molecules from ChEMBL document CHEMBL1157417, “Synthetic and pharmacological studies on new simplified analogues of the potent actin-targeting Jaspamide” (Bioorg Med Chem, 2008).

What all share (format): functional, cell-based
In test [1] the test system is A498. In words: Cytotoxicity against human A498 cells after 48 hrs by SRB binding assay. The note with it: A498, 48 h. Put shortly:
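A498 kidney adenocarcinoma cells kept in R-MEM with 10% FBS and 50 µg/mL gentamycin, 37 °C, 5% CO2. Seeded at about 15% confluency and left 24 h to attach. Treated in triplicate with varying concentrations for 48 h. Survival read by sulforhodamine B binding as a percentage of control cultures.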

The subject of test [2] is A498. Nature of the test: Effect on morphology in human A498 cells assessed as cell aberration at 100 umol after 16 hrs by microfilament immunofluorescence assay. Put shortly: (§1)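 A-498 cells grown to near-confluency on glass coverslips, then exposed 16 h. Cytochalasin B served as the microfilament-depolymerising positive control. Microfilaments stained with monoclonal anti-actin and microtubules with monoclonal anti-β-tubulin, both visualised with fluorescein-conjugated anti-mouse IgG. Scored for binucleation and other cellular aberration.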

The test system of test [3] is A498. In words: Effect on morphology in human A498 cells assessed as appearance of binucleated cells after 16 hrs by microfilament immunofluorescence assay. Put shortly: as §1

The source made the active and inactive calls. No cut-off for these calls is given here.

Usually IC50 stands for the midpoint of a concentration-inhibition curve. A higher IC50 goes with weaker potency in that assay. `C[C@@H]1NC(=O)CC/C=C/CCCOC(=O)C[C@H](c2ccccc2)NC(=O)[C@@H](Cc2c[nH]c3ccccc23)NC1=O` registered an IC50 in test [1] of 25 µM. In test [2], the outcome was inactive.

As for `C=C1[C@@H](C)[C@H]2[C@H](Cc3ccccc3)NC(=O)[C@]23OC(=O)/C=C/[C@H](O)CCC[C@@H](C)C/C=C/[C@H]3[C@@H]1O`, the outcome in test [3] was Active.

For `COc1ccc([C@H]2CC(=O)NCCCC(=O)NCCC(=O)N[C@@H](C)C(=O)N[C@H](Cc3c[nH]c4ccccc34)C(=O)N2)cc1`, the outcome in test [2] was inactive.

Turning to `C[C@@H]1NC(=O)CCCCCCCNC(=O)C[C@H](c2ccccc2)NC(=O)[C@@H](Cc2c[nH]c3ccccc23)NC1=O`, the result in test [2] was inactive.

For `C[C@@H]1NC(=O)CCNC(=O)CCCNC(=O)C[C@H](c2ccccc2)NC(=O)[C@@H](Cc2c[nH]c3ccccc23)NC1=O`, in test [2], the outcome was inactive.

`C[C@@H]1NC(=O)CCNC(=O)CCCNC(=O)CCNC(=O)[C@@H](Cc2c[nH]c3ccccc23)NC1=O`: in test [2], the outcome was inactive.

`CC1/C=C/CCCOC(=O)C[C@H](c2ccccc2)NC(=O)[C@@H](Cc2c[nH]c3ccccc23)NC(=O)[C@H](C)NC(=O)C1` (stereo not given in full): the IC50 in test [1] turned out to be 25 µM. Further, the outcome in test [2] was inactive.

On to `C[C@@H]1NC(=O)CC/C=C/CCCOC(=O)CCNC(=O)[C@@H](Cc2c[nH]c3ccccc23)NC1=O`, for which the result in test [2] was inactive.
